Measurements from ChEMBL document CHEMBL4265907, “Design, synthesis and pharmacological evaluation of N4,N6-disubstituted pyrimidine-4,6-diamine derivatives as potent EGFR inhibitors in non-small cell lung cancer” (Eur J Med Chem, 2018).

What was measured:
[1] = biological target: Vascular endothelial growth factor receptor 2 (Homo sapiens) (UniProt P35968); assay: Inhibition of N-terminal GST-tagged human KDR cytoplasmic domain (790 to 1356 residues) expressed in baculovirus expression system at […] using FAM-labeled peptide as substrate after 10 mins by mobility shift assay relative to control
Procedure, shortened: (§1)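 Caliper mobility-shift kinase assay. Kinase in kinase base buffer was preincubated with compound for 10 min at room temperature. FAM-labelled peptide and ATP at Km were then added, and the reaction ran at 28 °C until quenched with buffer. Screening concentration was 1 µM. Percent inhibition = (max − conversion)/(max − min) × 100, with DMSO as max and a low control as min.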

[2] = biological target: Fibroblast growth factor receptor 1 (Homo sapiens) (UniProt P11362); assay: Inhibition of N-terminal GST-tagged human FGFR1 cytoplasmic domain (398 to 822 residues) expressed in baculovirus expression system at […] using FAM-labeled peptide as substrate after 10 mins by mobility shift assay relative to control; procedure, shortened: as §1
[3] = biological target: Epidermal growth factor receptor (Homo sapiens, UniProt P00533); assay: Inhibition of N-terminal GST-tagged wild type human EGFR cytoplasmic domain (669 to 1210 residues) expressed in baculovirus expression system using FAM-labeled peptide as substrate after 10 mins by mobility shift assay
[4] = biological target: Epidermal growth factor receptor (Homo sapiens, UniProt P00533, DEL747/DEL747-750); assay: Inhibition of N-terminal GST-tagged human EGFR del 747-750 mutant cytoplasmic domain expressed in baculovirus expression system using FAM-labeled peptide as substrate after 10 mins by mobility shift assay
Chain of Epidermal growth factor receptor (Homo sapiens, UniProt P00533, DEL747/DEL747-750) (P00533 with tags, fused parts or gaps DEL747/DEL747-750 limits assumed): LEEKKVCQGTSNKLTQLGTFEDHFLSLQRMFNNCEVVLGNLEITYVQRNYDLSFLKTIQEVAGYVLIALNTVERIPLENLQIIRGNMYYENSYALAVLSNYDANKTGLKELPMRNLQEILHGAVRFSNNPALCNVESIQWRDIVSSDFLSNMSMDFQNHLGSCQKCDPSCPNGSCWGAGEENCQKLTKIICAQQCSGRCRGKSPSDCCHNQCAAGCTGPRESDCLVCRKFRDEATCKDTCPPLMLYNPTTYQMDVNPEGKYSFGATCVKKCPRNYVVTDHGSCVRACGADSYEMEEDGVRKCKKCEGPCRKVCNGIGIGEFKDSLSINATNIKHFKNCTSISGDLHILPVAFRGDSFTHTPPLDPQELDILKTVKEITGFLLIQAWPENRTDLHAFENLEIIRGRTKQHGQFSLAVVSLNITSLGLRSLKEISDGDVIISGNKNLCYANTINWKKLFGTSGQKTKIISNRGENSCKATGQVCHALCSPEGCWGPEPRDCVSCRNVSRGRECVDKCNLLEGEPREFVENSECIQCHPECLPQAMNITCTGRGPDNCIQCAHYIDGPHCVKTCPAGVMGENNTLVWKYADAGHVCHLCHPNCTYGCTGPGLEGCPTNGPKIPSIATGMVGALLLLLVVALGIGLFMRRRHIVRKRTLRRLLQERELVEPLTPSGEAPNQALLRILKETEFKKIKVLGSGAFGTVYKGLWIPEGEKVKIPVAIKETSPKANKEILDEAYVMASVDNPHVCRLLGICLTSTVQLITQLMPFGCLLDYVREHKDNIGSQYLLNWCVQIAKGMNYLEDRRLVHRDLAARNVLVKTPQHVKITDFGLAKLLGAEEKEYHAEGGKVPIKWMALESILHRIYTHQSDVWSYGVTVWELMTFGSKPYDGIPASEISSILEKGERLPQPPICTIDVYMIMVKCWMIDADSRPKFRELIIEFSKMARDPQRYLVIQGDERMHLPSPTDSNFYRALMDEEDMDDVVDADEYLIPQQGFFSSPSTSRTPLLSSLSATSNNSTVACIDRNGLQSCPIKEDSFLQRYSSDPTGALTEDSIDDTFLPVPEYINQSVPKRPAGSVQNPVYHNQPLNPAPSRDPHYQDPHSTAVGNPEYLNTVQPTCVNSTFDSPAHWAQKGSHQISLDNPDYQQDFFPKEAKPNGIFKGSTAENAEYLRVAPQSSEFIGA

Chain of Vascular endothelial growth factor receptor 2 (Homo sapiens) (P35968 whole entry, the tested form may be a part): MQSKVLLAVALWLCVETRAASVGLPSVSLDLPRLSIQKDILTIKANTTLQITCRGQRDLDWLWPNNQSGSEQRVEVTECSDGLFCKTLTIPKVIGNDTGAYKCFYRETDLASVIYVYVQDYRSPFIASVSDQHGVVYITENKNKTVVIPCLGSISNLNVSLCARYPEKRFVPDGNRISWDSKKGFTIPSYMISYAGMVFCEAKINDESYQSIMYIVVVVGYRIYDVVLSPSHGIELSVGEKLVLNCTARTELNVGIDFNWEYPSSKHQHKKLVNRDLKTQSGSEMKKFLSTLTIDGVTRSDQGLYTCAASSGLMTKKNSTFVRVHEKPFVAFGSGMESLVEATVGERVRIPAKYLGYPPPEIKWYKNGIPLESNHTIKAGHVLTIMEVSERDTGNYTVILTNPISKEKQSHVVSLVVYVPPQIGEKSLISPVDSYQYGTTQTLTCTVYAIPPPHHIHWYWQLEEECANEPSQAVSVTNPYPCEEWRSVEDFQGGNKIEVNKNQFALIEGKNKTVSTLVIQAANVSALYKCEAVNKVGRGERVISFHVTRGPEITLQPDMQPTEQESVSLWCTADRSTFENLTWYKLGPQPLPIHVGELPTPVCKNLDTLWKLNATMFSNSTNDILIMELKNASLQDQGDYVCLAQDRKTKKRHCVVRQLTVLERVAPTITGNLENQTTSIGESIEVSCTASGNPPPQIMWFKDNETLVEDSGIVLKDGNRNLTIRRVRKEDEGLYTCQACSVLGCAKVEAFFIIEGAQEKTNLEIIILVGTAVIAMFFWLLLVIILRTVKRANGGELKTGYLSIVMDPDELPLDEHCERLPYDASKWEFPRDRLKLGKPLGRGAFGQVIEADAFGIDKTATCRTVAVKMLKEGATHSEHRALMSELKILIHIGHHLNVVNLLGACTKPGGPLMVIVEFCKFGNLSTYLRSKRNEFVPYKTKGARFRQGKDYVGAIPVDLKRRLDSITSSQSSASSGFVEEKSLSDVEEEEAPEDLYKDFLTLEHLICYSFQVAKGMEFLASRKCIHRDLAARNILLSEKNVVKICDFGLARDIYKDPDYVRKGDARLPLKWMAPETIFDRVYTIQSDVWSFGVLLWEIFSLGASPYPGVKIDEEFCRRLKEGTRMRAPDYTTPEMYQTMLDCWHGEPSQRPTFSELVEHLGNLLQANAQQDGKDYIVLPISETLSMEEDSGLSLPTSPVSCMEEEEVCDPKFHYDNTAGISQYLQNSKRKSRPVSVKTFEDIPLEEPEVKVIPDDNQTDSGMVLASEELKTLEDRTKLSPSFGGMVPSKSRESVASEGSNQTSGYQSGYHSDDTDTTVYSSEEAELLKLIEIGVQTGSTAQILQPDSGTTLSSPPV
Chain of Epidermal growth factor receptor (Homo sapiens, UniProt P00533) (P00533 whole entry, the tested form may be a part): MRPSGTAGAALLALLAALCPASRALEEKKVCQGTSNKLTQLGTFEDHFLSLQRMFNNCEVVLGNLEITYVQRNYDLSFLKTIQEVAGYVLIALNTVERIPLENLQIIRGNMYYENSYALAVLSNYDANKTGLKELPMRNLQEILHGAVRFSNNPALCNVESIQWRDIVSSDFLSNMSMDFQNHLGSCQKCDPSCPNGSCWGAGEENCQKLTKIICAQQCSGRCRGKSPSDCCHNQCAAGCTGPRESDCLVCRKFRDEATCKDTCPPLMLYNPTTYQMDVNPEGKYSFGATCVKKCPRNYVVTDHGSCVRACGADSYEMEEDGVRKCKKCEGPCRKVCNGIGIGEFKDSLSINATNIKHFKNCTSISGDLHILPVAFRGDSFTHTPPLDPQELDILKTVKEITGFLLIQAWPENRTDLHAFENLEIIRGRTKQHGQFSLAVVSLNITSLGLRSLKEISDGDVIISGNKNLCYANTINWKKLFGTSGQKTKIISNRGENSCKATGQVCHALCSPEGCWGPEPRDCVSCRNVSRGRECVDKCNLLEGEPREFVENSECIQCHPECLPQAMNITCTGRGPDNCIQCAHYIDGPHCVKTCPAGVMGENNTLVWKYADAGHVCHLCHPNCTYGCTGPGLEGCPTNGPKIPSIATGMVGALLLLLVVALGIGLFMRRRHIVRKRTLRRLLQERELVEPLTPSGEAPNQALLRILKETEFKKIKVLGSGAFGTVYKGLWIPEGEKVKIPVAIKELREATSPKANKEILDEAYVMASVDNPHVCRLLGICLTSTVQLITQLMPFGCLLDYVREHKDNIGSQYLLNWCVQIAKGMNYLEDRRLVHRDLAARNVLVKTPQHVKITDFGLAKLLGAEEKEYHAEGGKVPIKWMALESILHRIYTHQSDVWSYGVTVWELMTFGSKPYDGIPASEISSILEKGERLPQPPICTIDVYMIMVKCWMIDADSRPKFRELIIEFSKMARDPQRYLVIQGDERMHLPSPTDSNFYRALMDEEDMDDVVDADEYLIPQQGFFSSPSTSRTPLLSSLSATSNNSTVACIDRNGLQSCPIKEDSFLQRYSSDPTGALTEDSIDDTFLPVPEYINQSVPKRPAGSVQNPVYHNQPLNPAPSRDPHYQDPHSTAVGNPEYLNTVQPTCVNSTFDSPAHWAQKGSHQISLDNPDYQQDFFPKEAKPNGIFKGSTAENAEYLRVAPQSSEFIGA

inhibition [1] [%] | inhibition [2] [%] | SMILES | IC50 [3] [µM] | IC50 [4] [µM]
11.3 | -7.1 | CCOC(=O)CCC(=O)Nc1cc(Nc2cccc(OC)c2)ncn1 |  | 
20.8 | 4.3 | COc1cccc(Nc2cc(NC(=O)c3ccc(F)cc3)ncn2)c1 |  | 
1.7 | 3.5 | O=C(Nc1cc(Nc2ccc(N3CCOCC3)cc2)ncn1)c1ccc(F)cc1 |  | 
2.5 | -4.9 | COc1ccc(Nc2cc(NC(=O)/C=C/c3ccccc3)ncn2)c([N+](=O)[O-])c1 |  | 
-3.4 | 0.5 | COc1ccc(Nc2cc(NC(=O)c3ccc(F)cc3)ncn2)cc1 |  | 
-0.6 | 4.2 | O=C(Nc1cc(Nc2cccc(Cl)c2)ncn1)c1ccc(F)cc1 |  | 
6.1 | 1.8 | Fc1ccc(Nc2cc(Nc3ccc(Cl)cc3)ncn2)cc1 |  | 
8.5 | -5.4 | COc1ccc(/C=C/C(=O)Nc2cc(Nc3cccc(Br)c3)ncn2)cc1 |  | 
6.5 | -8.2 | COc1ccc(OC)c(Nc2cc(Nc3ccc(Cl)cc3)ncn2)c1 |  | 
5.3 | 5.9 | CCOc1ccc(Nc2cc(NC(=O)c3ccc(F)cc3)ncn2)cc1 |  | 
7.7 | -3.6 | CCOC(=O)CCC(=O)Nc1cc(Nc2ccc(S(N)(=O)=O)cc2)ncn1 |  | 
8.5 | -1.3 | Clc1ccc(Nc2cc(Nc3ccc(Cl)cc3)ncn2)cc1 |  | 
1.3 | -3.7 | O=C(/C=C/c1ccccc1)Nc1cc(Nc2ccc(O)cc2)ncn1 |  | 
2.5 | -2.9 | O=C(/C=C/c1ccc(F)cc1)Nc1cc(Nc2ccc(Cl)cc2Cl)ncn1 |  | 
4.9 | -2.3 | CC(C)OC(=O)CCC(=O)Nc1cc(Nc2ccc(C(=O)OC(C)C)cc2)ncn1 |  | 
13.6 |  | CCOC(=O)CCC(=O)Nc1cc(NCCc2cccs2)ncn1 |  | 
13.6 | -2.7 | COc1ccc(OC)c(Nc2cc(Nc3cc(OC)ccc3OC)ncn2)c1 |  | 
0.9 | -9.3 | CCOC(=O)CCCC(=O)Nc1cc(Nc2cc(OC)ccc2OC)ncn1 |  | 
34.5 | -0.4 | CCNc1cc(Nc2cc(OC)ccc2OC)ncn1 |  | 
-6.2 | -5.8 | O=C(Nc1cc(Nc2cccc(Cl)c2)ncn1)c1ccccc1 |  | 
22.5 | -3.6 | CCOC(=O)CCC(=O)Nc1cc(Nc2ccc(Cl)cc2)ncn1 |  | 
1.3 | -3.9 | O=C(/C=C/c1ccc(F)cc1)Nc1cc(Nc2ccc(N3CCOCC3)cc2)ncn1 |  | 
10.1 | 3.1 | O=C(/C=C/c1ccc(F)cc1)Nc1cc(Nc2ccc(Cl)cc2)ncn1 |  | 

inhibition [1] [%] | inhibition [2] [%] | SMILES | IC50 [3] [µM] | IC50 [4] [µM]
10.9 |  | O=C(O)CCC(=O)Nc1cc(Nc2cccc(C(=O)O)c2)ncn1 |  | 
11.3 | -2.3 | COc1ccc(Nc2cc(NC(=O)/C=C/c3ccc(F)cc3Br)ncn2)c([N+](=O)[O-])c1 |  | 
16.8 | -9.3 | O=C(O)CCCC(=O)Nc1cc(Nc2ccccc2Br)ncn1 |  | 
19.2 | -5.3 | O=C(O)CCC(=O)Nc1cc(Nc2cccc(Br)c2)ncn1 |  | 
-1.4 | -5.3 | Clc1ccc(Nc2cc(Nc3ccc4[nH]ncc4c3)ncn2)cc1 |  | 
21.8 | -5.4 | CN1CCN(c2ccc(Nc3cc(NC(=O)/C=C/c4ccc(F)cc4)ncn3)cc2)CC1 |  | 
4.9 | -5.4 | CCOC(=O)c1ccc(Nc2cc(NC(=O)CCC(=O)O)ncn2)cc1 |  | 
3.7 | 0 | CCOC(=O)c1ccc(Nc2cc(Nc3ccc(C(=O)OCC)cc3)ncn2)cc1 |  | 
20 | -3.6 | Clc1cccc(Nc2cc(Nc3cccc(Br)c3)ncn2)c1 |  | 
-1.4 | -1.3 | O=C(Nc1cc(Nc2ccc(Cl)cc2)ncn1)c1ccccc1 |  | 
-0.2 | -6 | COc1cccc(Nc2cc(NC(=O)c3ccccc3)ncn2)c1 |  | 
7.3 | -3.4 | Clc1ccc(Nc2cc(Nc3cccc(Cl)c3)ncn2)cc1 |  | 
9.3 | 8.7 | COc1ccc(Nc2cc(NC(=O)/C=C/c3ccccc3)ncn2)cc1 |  | 
1.7 | -1.1 | CCOC(=O)CC(=O)Nc1cc(Nc2ccc(F)cc2)ncn1 |  | 
10.1 | -1.8 | O=C(Nc1cc(N2CCOCC2)ncn1)c1ccccc1 |  | 
6.5 | -4.6 | CCOC(=O)CCC(=O)Nc1cc(Nc2ccc(C(=O)OCC)cc2)ncn1 |  | 
1.7 | -6.1 | COc1ccc(/C=C/C(=O)Nc2cc(N3CCN(C)CC3)ncn2)cc1 |  | 
7.7 | -6.1 | CN1CCN(c2cc(NC(=O)/C=C/c3ccc(F)cc3)ncn2)CC1 |  | 
7.3 | -4.8 | COc1ccc(/C=C/C(=O)Nc2cc(N3CCOCC3)ncn2)cc1 |  | 
6.1 | -4 | COc1ccc(/C=C/C(=O)Nc2cc(Nc3ccc(Cl)cc3Cl)ncn2)cc1 |  | 
0.6 | 1.5 | CCOc1ccc(Nc2cc(NC(=O)/C=C/c3ccccc3)ncn2)cc1 |  | 
12.8 | -4 | COc1cccc(Nc2cc(Nc3ccc(Cl)cc3)ncn2)c1 |  | 
13.6 | -2.3 | CN1CCN(c2cc(NC(=O)CCCC(=O)O)ncn2)CC1 |  | 

inhibition [1] [%] | inhibition [2] [%] | SMILES | IC50 [3] [µM] | IC50 [4] [µM]
4.9 | -6.6 | CCOC(=O)CCC(=O)Nc1cc(Nc2ccc(N3CCN(C)CC3)cc2)ncn1 |  | 
12.4 | 0.5 | COc1cccc(Nc2cc(NC(=O)CCC(=O)O)ncn2)c1 |  | 
6.1 | 2.2 | CCOc1cccc(Nc2cc(NC(=O)c3ccc(F)cc3)ncn2)c1 |  | 
9.3 | -0.4 | COc1cccc(Nc2cc(NC(=O)/C=C/c3ccccc3)ncn2)c1 |  | 
18.8 |  | CN1CCN(c2ccc(Nc3cc(NC(=O)CCC(=O)O)ncn3)cc2)CC1 |  | 
2.5 | -6.5 | CC(C)OC(=O)CCC(=O)Nc1cc(Nc2ccc(F)cc2)ncn1 |  | 
0.6 | -3.6 | O=C(O)CCC(=O)Nc1cc(Nc2cccc(Cl)c2)ncn1 |  | 
0.6 | -9.8 | Clc1cccc(Nc2cc(Nc3cccc(Cl)c3)ncn2)c1 |  | 
15.2 | -4.6 | O=C(/C=C/c1ccc(F)cc1Br)Nc1cc(Nc2ccc(Cl)cc2Cl)ncn1 |  | 
16.4 | -4.1 | CCOC(=O)c1c(Nc2cc(NC(=O)CCC(=O)OC(C)C)ncn2)sc2c1CCCC2 |  | 
10.9 | -4.8 | Cc1ccc(Nc2cc(NC(=O)c3ccc(F)cc3)ncn2)cc1 |  | 
16.8 | 0.5 | Fc1ccc(Nc2cc(Nc3ccc(F)cc3)ncn2)cc1 |  | 
0.6 | -2.8 | O=C(/C=C/c1ccc(F)cc1Br)Nc1cc(Nc2ccc(N3CCOCC3)cc2)ncn1 |  | 
19.7 | 2.6 | CCOC(=O)CCC(=O)Nc1cc(Nc2cccc(C(=O)OCC)c2)ncn1 |  | 
8.9 | 5.2 | COc1ccc(Nc2cc(NC(=O)c3ccccc3)ncn2)c([N+](=O)[O-])c1 |  | 
20.4 | 0.7 | CCOc1ccc(Nc2cc(NC(=O)/C=C/c3ccc(OC)cc3)ncn2)cc1 |  | 
20.5 |  | COc1cccc(Nc2cc(Nc3cccc(Br)c3)ncn2)c1 |  | 
0.9 | -8.8 | COc1ccc(/C=C/C(=O)Nc2cc(Nc3ccc(Cl)cc3)ncn2)cc1 |  | 
9.7 | -8.8 | CCOC(=O)CCC(=O)Nc1cc(Nc2cc(OC)ccc2OC)ncn1 |  | 
4.9 | -5 | CCCC(C)OC(=O)CCC(=O)Nc1cc(Nc2cccc(C(=O)OC(C)CCC)c2)ncn1 (stereo unspecified) |  | 
-5 | -0.3 | O=C(/C=C/c1ccccc1)Nc1cc(Nc2ccc(N3CCOCC3)cc2)ncn1 |  | 
5.7 | -7.1 | O=C(/C=C/c1ccc(F)cc1Br)Nc1cc(N2CCOCC2)ncn1 |  | 

SMILES | inhibition [1] [%] | inhibition [2] [%] | IC50 [3] [µM] | IC50 [4] [µM]
O=C(O)CCCC(=O)Nc1cc(Nc2ccc(Cl)cc2)ncn1 | 18 | -7.2 | > 10 | 0.944
CCNc1cc(Nc2cccc(Cl)c2)ncn1 | 6.9 | -7.7 | 0.17 | > 10
CCCC(C)OC(=O)CCC(=O)Nc1cc(Nc2cccc(Br)c2)ncn1 (stereo unspecified) | 14.8 | -4.9 |  | 
COc1ccc(OC)c(Nc2cc(NC(=O)CCCC(=O)O)ncn2)c1 | 23.6 | -3.7 | 0.068 | > 10
CCOC(=O)c1ccc(Nc2cc(Nc3cccc(OC)c3)ncn2)cc1 | 11.7 | -9.3 | > 10 | 1.19
COc1ccc(OC)c(Nc2cc(Nc3ccc(S(N)(=O)=O)cc3)ncn2)c1 | 26.2 | -8.2 | 0.779 | 0.467
COc1cc(Nc2cc(Nc3ccc(Cl)cc3)ncn2)cc(OC)c1OC | 37.1 | 1.2 | 0.901 | > 10
COc1cccc(Nc2cc(Nc3ccc(S(N)(=O)=O)cc3)ncn2)c1 | 12.4 | -8.8 | > 10 | 1.23
O=C(O)CCCC(=O)Nc1cc(Nc2cccc(Br)c2)ncn1 | 6.5 | -1.1 | 0.07 | > 10
